According to ChEMBL document CHEMBL1287664, “Synthesis and biological analysis of prostate-specific membrane antigen-targeted anticancer prodrugs” (J Med Chem, 2010):
Calls of active or inactive are those of the source. The rule behind the calls is not given here.

Assays:
LNCaP [1] = assay: Cytotoxicity against human LNCAP cells after 2 hrs by [3H]thymidine incorporation assay; assay type: functional, cell-based
Method in brief: (§1)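 LNCaP cells were seeded at 50000 cells/well and grown to monolayers over 48 h. They were exposed to increasing drug concentrations for 2 h at 37 °C, then kept in drug-free medium for 66 h. [3H]-thymidine (1 mCi/mL) was added for 4 h. Cells were TCA-precipitated (5%, 10 min), dissolved in 0.25 N NaOH and scintillation-counted. IC50 came from % incorporation versus log concentration.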

LNCaP [2] = assay: Cytotoxicity against human LNCAP cells; assay type: functional, cell-based
Method in brief: (§2)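 LNCaP cells (RPMI 1640, 10% heat-inactivated FBS) were seeded at 50000 cells/well and grown 48 h to monolayers. They were pulsed 2 h at 37 °C with drug (free drugs in DMSO; conjugates in saline, ± 100-fold excess PMPA), then chased 66 h drug-free. Cells were labelled 4 h with [3H]-thymidine, TCA-precipitated, NaOH-solubilised and scintillation-counted. IC50 came from % incorporation vs log concentration.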

[3] = target: Glutamate carboxypeptidase 2 (Homo sapiens) (UniProt Q04609); assay: Displacement of DUPA-99mTc from human prostate-specific membrane antigen in LNCaP cells assessed as relative binding affinity after 2 hrs at 37 degC; assay type: cell-based
Chain of Glutamate carboxypeptidase 2 (Homo sapiens) (Q04609 whole entry, looked up): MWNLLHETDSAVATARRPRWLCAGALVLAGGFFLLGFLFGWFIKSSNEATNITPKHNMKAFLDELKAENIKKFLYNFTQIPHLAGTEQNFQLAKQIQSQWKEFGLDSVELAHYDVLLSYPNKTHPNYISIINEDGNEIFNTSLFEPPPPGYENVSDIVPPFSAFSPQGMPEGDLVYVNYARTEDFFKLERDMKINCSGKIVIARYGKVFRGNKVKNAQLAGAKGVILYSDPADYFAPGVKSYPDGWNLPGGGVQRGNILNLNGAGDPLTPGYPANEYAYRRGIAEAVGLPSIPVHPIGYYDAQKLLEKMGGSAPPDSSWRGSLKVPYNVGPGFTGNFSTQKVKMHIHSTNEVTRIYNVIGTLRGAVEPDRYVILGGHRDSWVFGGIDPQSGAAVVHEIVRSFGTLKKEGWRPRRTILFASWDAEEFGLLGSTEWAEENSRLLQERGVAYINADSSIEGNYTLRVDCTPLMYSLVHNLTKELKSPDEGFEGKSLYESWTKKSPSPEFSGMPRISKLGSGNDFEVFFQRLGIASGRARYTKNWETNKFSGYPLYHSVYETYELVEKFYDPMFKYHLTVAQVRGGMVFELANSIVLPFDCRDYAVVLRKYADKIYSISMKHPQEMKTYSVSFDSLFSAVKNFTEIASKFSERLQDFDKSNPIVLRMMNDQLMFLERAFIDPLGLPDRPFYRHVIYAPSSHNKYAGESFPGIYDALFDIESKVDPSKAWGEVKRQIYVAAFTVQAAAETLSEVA

LNCaP [4] = assay: Cytotoxicity against human LNCAP cells at 100 pM to 1 uM after 2 hrs by [3H]thymidine incorporation assay; assay type: functional, cell-based; method in brief: as §1
LNCaP [5] = assay: Cytotoxicity against human LNCAP cells at 100 pM to 1 uM; assay type: functional, cell-based; method in brief: as §2
LNCaP [6] = assay: Cytotoxicity against human LNCAP cells after 2 hrs by [3H]thymidine incorporation assay in presence of 100-fold […]; assay type: functional, cell-based
Method in brief: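 LNCaP monolayers (50000 cells/well, 48 h) received 100-fold excess PMPA to block PSMA sites before the saline-dissolved DUPA conjugate was added. Exposure was 2 h at 37 °C, followed by 66 h in drug-free medium. Viability was read as [3H]-thymidine incorporation (1 mCi/mL, 4 h), TCA-precipitated and scintillation-counted. IC50 came from incorporation versus log concentration.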

CC[C@H](C)[C@H](NC(=O)[C@H]1CCCCN1C)C(=O)N(COC(=O)CC(C)C)[C@H](C[C@@H](OC(C)=O)c1nc(C(=O)N[C@@H](Cc2ccc(C)cc2)C[C@H](C)C(=O)NNC(=O)OCCSSC[C@H](NC(=O)[C@H](Cc2ccccc2)NC(=O)[C@H](Cc2ccccc2)NC(=O)CCCCCCCNC(=O)CC[C@H](NC(=O)N[C@H](CCC(=O)O)C(=O)O)C(=O)O)C(=O)O)cs1)C(C)C
IC50 (LNCaP [1]): 24 nM

CC[C@]1(O)C[C@@H]2CN(CCc3c([nH]c4ccccc34)[C@@](C(=O)OC)(c3cc4c(cc3OC)N(C)[C@H]3[C@@](O)(C(N)=O)[C@H](O)[C@]5(CC)C=CCN6CC[C@]43[C@@H]65)C2)C1 [VINDESINE]
IC50 (LNCaP [2]; Homo sapiens, LNCaP): 9.5 nM

CC1=C[C@H]2O[C@@H]3C[C@H]4OC(=O)/C=C/C=C/C(=O)OCC[C@@H](C)[C@H](OC(=O)OCCSSC[C@H](NC(=O)[C@H](CC(=O)O)NC(=O)[C@@H](N)CNC(=O)[C@H](Cc5ccccc5)NC(=O)[C@H](Cc5ccccc5)NC(=O)CCCCCCNC(=O)CC[C@H](NC(=O)N[C@H](CCC(=O)O)C(=O)O)C(=O)O)C(=O)O)C(=O)OC[C@@]2(CC1)[C@]4(C)[C@]31CO1
RBA [3]: 34%
Activity (LNCaP [4]): inactive

C[C@]12C=CC(=O)C=C1CC[C@@H]1[C@@H]2[C@@H](O)C[C@@]2(C)[C@H]1CC[C@]2(O)C(=O)CO
Activity (LNCaP [5]): inactive

CC[C@H](C)[C@H](NC(=O)[C@H]1CCCCN1C)C(=O)N(COC(=O)CC(C)C)[C@H](C[C@@H](OC(C)=O)c1nc(C(=O)N[C@@H](Cc2ccc(C)cc2)C[C@H](C)C(=O)O)cs1)C(C)C [TUBULYSIN]
IC50 (LNCaP [2]; Homo sapiens, LNCaP): 2.5 nM

CC[C@H](C)[C@H](NC(=O)[C@H]1CCCCN1C)C(=O)N(COC(=O)CC(C)C)[C@H](C[C@@H](OC(C)=O)c1nc(C(=O)N[C@@H](Cc2ccc(C)cc2)C[C@H](C)C(=O)NNC(=O)OCCSSC[C@@H](NC(=O)[C@H](Cc2ccccc2)NC(=O)[C@H](CC(=O)O)NC(=O)CC[C@H](NC(=O)CC[C@H](NC(=O)N[C@@H](CCC(=O)O)C(=O)O)C(=O)O)C(=O)O)C(=O)O)cs1)C(C)C
IC50 (LNCaP [1]): 5 nM

CC[C@H](C)[C@H](NC(=O)[C@H]1CCCCN1C)C(=O)N(COC(=O)CC(C)C)[C@H](C[C@@H](OC(C)=O)c1nc(C(=O)N[C@@H](Cc2ccc(C)cc2)C[C@H](C)C(=O)NNC(=O)OCCSSC[C@H](NC(=O)[C@H](CC(=O)O)NC(=O)[C@@H](N)CNC(=O)[C@H](Cc2ccccc2)NC(=O)[C@H](Cc2ccccc2)NC(=O)CCCCCCNC(=O)CC[C@H](NC(=O)N[C@H](CCC(=O)O)C(=O)O)C(=O)O)C(=O)O)cs1)C(C)C
IC50 (LNCaP [1]): 6 nM
RBA [3]: 26%
Activity (LNCaP [6]): inactive

COC[C@H]1OC(=O)c2coc3c2[C@@]1(C)C1=C(C3=O)[C@@H]2CCC(=O)[C@@]2(C)C[C@H]1OC(C)=O
Activity (LNCaP [5]): inactive

OCCC#Cc1nc(-c2ccc(F)cc2)c(-c2ccncc2)n1CCCc1ccccc1
Activity (LNCaP [5]): inactive

CC1=C[C@H]2O[C@@H]3C[C@H]4OC(=O)/C=C\C=C\C(=O)OCC[C@@H](C)[C@H](O)C(=O)OC[C@@]2(CC1)[C@]4(C)[C@]31CO1 [VERRUCARIN A]
IC50 (LNCaP [2]; lncap): 3.3 nM

CC[C@]1(O)CCN2CCc3c([nH]c4ccccc34)[C@](C(=O)OC)(c3cc4c(cc3OC)N(C)[C@@H]3[C@](O)(C(=O)NNC(=O)OCCSSC[C@H](NC(=O)[C@H](CC(=O)O)NC(=O)[C@@H](N)CNC(=O)[C@H](Cc5ccccc5)NC(=O)[C@H](Cc5ccccc5)NC(=O)CCCCCCNC(=O)CC[C@H](NC(=O)N[C@H](CCC(=O)O)C(=O)O)C(=O)O)C(=O)O)[C@@H](O)[C@@]5(CC)C=CCN6CC[C@@]43[C@@H]65)CC1C2 (some centres undefined)
IC50 (LNCaP [1]): 31 nM
RBA [3]: 25%
Activity (LNCaP [6]): inactive

C[n+]1ccc(-c2cc[n+](C)cc2)cc1
Activity (LNCaP [5]): inactive

CC[C@@]1(O)C(=O)OCc2c1cc1n(c2=O)Cc2cc3ccccc3nc2-1
Activity (LNCaP [5]): inactive

CO[C@@H]1C[C@@H](C[C@H]2CC[C@H](C)[C@H]([C@@H](C)C(=O)O)O2)O[C@]2(O[C@](C)([C@H]3CC[C@@](C)([C@@H]4O[C@@H]([C@H]5O[C@@](O)(CO)[C@H](C)C[C@@H]5C)C[C@@H]4C)O3)C[C@H]2C)[C@@H]1C
Activity (LNCaP [5]): inactive

CC[C@]1(O)C[C@@H]2CN(CCc3c([nH]c4ccccc34)[C@@](C(=O)OC)(c3cc4c(cc3OC)N(C)[C@H]3[C@@](O)(C(=O)NN)[C@H](O)[C@]5(CC)C=CCN6CC[C@]43[C@@H]65)C2)C1 [DESACETYLVINBLASTINEHYDRAZIDE]
IC50 (LNCaP [2]; Homo sapiens, LNCaP): 12.2 nM

COc1cccc2c1C(=O)c1c(O)c3c(c(O)c1C2=O)C[C@@](O)(C(=O)CO)C[C@@H]3O[C@H]1C[C@H](N)[C@H](O)[C@H](C)O1 [DOXORUBICIN]
IC50 (LNCaP [2]; Homo sapiens, LNCaP): 77.6 nM

CC(=O)O[C@H]1C(=O)[C@@]2(C)[C@H]([C@H](OC(=O)c3ccccc3)[C@]3(O)C[C@H](OC(=O)[C@H](O)[C@@H](NC(=O)c4ccccc4)c4ccccc4)C(C)=C1C3(C)C)[C@]1(OC(C)=O)CO[C@@H]1C[C@@H]2O [PACLITAXEL]
IC50 (LNCaP [2]; Homo sapiens, LNCaP): 22.3 nM

C=C1[C@@H]2CCC3[C@@](CC[C@@H]4[C@H](C(=O)O)C[C@@H](O[C@@H]5O[C@H](CO)[C@@H](OS(=O)(=O)O)[C@H](OS(=O)(=O)O)[C@H]5OC(=O)CC(C)C)C[C@@]34C)(C2)[C@@H]1O (some centres undefined)
Activity (LNCaP [5]): inactive

C[S+]([O-])c1ccc(-c2nc(-c3ccc(F)cc3)c(-c3ccncc3)[nH]2)cc1 (centres undefined)
Activity (LNCaP [5]): inactive
